pEC50: −log10 of the molar value. Activity calls are given as the source filed them. No cut-off for these calls is given here.
Assays:
[1] = target: T1, Free fatty acid receptor 1 (Homo sapiens, UniProt O14842); test: Agonist activity at human GPR40 expressed in human HEK293 cells assessed as increase in intracellular calcium flux after 10 mins by fluorescence assay relative to linoleic acid; assay type: functional, cell-based
In short: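 Human GPR40 activity read by calcium mobilization to give EC50. Emax expressed relative to linoleic acid as 100%. Mean ± SD, n = 3.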

[2] = target: T1, Free fatty acid receptor 1; test: Agonist activity at human GPR40 expressed in human HEK293 cells assessed as increase in intracellular calcium flux after 10 mins by fluorescence assay; assay type: functional, cell-based
In short: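 Human GPR40 activity read by calcium mobilization to give EC50. Mean ± SD, n = 3.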

[3] = Cmax in Sprague-Dawley rat at 10 mg/kg, po by LC-ESI-MS analysis; assay type: ADME, organism-based; design: dose 10 mg/kg, route oral; conditions: in vivo
In short: (§1)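 SD rats dosed orally (3 or 10 mg/kg) or by intravenous injection (1 mg/kg). Plasma PK parameters derived per route: Cmax, AUC0-t, Tmax, t1/2 and F after oral dosing; CL, AUC0-t, MRT, t1/2 and Vdss after iv dosing. Mean ± SD from three independent experiments (n = 3).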

Rattus norvegicus [4] = test: Antidiabetic activity in Sprague-Dawley rat assessed as reduction in blood glucose AUC (0 to 60 mins) at 10 to 20 mg/kg, po administered 60 mins prior to glucose challenge by OGTT; assay type: functional, organism-based
In short: (§2)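 OGTT in SD rats: compound given orally 60 min before a 3.0 g/kg glucose challenge. Blood glucose followed over time, and AUC0-60min or AUC0-120min calculated versus vehicle group. Mean ± SD, n = 8.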

[5] = Tmax in Sprague-Dawley rat at 10 mg/kg, po by LC-ESI-MS analysis; assay type: ADME, organism-based; conditions: in vivo; in short: as §1
[6] = Elimination half life in Sprague-Dawley rat at 10 mg/kg, po by LC-ESI-MS analysis; assay type: ADME, organism-based; conditions: in vivo, read-out: beta t1/2 (converted); in short: as §1
Rattus norvegicus [7] = test: Antidiabetic activity in Sprague-Dawley rat assessed as reduction in blood glucose excursion at 10 to 20 mg/kg, po administered 60 mins prior to glucose challenge by OGTT; assay type: functional, organism-based; in short: as §2
[8] = AUC (0 to t) in Sprague-Dawley rat at 10 mg/kg, po by LC-ESI-MS analysis; assay type: ADME, organism-based; conditions: in vivo; in short: as §1
Rattus norvegicus [9] = test: Antidiabetic activity in Sprague-Dawley rat assessed as reduction in blood glucose AUC (0 to 120 mins) at 10 to 20 mg/kg, po administered 60 mins prior to glucose challenge by OGTT; assay type: functional, organism-based; in short: as §2

T1 sequence (O14842 whole entry): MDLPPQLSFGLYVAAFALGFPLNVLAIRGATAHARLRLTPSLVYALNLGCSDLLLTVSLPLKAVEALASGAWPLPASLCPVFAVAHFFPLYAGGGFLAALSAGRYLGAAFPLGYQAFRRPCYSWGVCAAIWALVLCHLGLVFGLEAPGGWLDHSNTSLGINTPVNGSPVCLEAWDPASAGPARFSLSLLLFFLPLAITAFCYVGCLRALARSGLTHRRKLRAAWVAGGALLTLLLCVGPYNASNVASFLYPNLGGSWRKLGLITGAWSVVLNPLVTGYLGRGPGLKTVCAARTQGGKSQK

Row | SMILES | Emax [1] | pEC50 [2] | other results
1 | COCCOc1ccc2c(c1)OC(COc1ccc(CCC(=O)O)c(F)c1)CC2 (stereo unspecified) | 36% | 5.63 | –
2 | CC#C[C@@H](CC(=O)O)c1ccc(OC[C@H]2COc3ccc(C(=O)N(C)C)cc3O2)cc1 | 32% | < 4.52 | –
3 | CC#C[C@H](CC(=O)O)c1ccc(OC[C@@H]2COc3ccc(Cl)cc3O2)cc1 | 41% | 5.30 | –
4 | O=C(O)CCc1ccc(OCC2COc3ccc(Br)cc3O2)cc1F (stereo unspecified) | 81% | 5.65 | –
5 | CS(=O)(=O)CCCOc1ccc2c(c1)OC(COc1ccc(CCC(=O)O)c(F)c1)CC2 (stereo unspecified) | 38% | 4.44 | –
6 | O=C(O)CC1(c2ccc(OCC3COc4ccc(Cl)cc4O3)cc2)COC1 (stereo unspecified) | 66% | 5.09 | –
7 | Cn1ccnc1C(CC(=O)O)c1ccc(OCC2COc3ccc(Cl)cc3O2)cc1 (stereo unspecified) | 68% | 5.23 | –
8 | O=C(O)CCc1ccc(NCC2COc3ccc(Cl)cc3O2)cc1F (stereo unspecified) | 69% | 4.87 | –
9 | CC#C[C@H](CC(=O)O)c1ccc(OC[C@H]2COc3ccc(Cl)cc3O2)cc1 | 47% | 5.47 | –

Now those with a higher pEC50 [2], led by results:

Row | Emax [1] | pEC50 [2] | SMILES | other results
10 | 58% | 5.68 | COc1ccc2c(c1)OC(COc1ccc(CCC(=O)O)c(F)c1)CC2 (stereo unspecified) | –
11 | 60% | 5.68 | CC#C[C@@H](CC(=O)O)c1ccc(OC[C@H]2COc3ccc(C#N)cc3O2)cc1 | –
12 | 80% | 5.83 | COc1ccc2c(c1)OC(COc1ccc(CCC(=O)O)c(F)c1)CO2 (stereo unspecified) | –
13 | 73% | 6.15 | CC#C[C@@H](CC(=O)O)c1ccc(OC[C@H]2COc3ccc(OC(F)(F)F)cc3O2)cc1 | –
14 | 46% | 6.68 | CC#C[C@@H](CC(=O)O)c1ccc(OC[C@H]2COc3cc(F)c(Cl)cc3O2)cc1 | –
15 | 86% | 6.68 | CC#C[C@@H](CC(=O)O)c1ccc(OC[C@H]2COc3ccc(F)cc3O2)cc1 | –
16 | 69% | 6.68 | CC#C[C@@H](CC(=O)O)c1ccc(OC[C@H]2COc3ccc(Br)cc3O2)cc1 | –
17 | 81% | 6.77 | CC#C[C@@H](CC(=O)O)c1ccc(OC[C@H]2COc3c(Cl)cccc3O2)cc1 | –
18 | 78% | 6.92 | CC#C[C@@H](CC(=O)O)c1ccc(OC[C@H]2COc3ccc(C)cc3O2)cc1 | Cmax [3]: 23700 ng/mL; Activity (Rattus norvegicus [4]): Active; Tmax [5]: 0.417 h; half-life [6]: 1.79 h; Activity (Rattus norvegicus [7]): Active; AUC(0-t) [8]: 65.2 µg·h/mL; Activity (Rattus norvegicus [9]): Active
19 | 80% | 6.96 | CC#C[C@@H](CC(=O)O)c1ccc(OC[C@H]2COc3cc(Cl)ccc3O2)cc1 | –
20 | 104% | 7.00 | CC#CC(CC(=O)O)c1ccc(OCC2COc3ccc(Cl)cc3O2)cc1 (stereo unspecified) | –
21 | 70% | 7.05 | CC#C[C@@H](CC(=O)O)c1ccc(OC[C@H]2COc3ccccc3O2)cc1 | Cmax [3]: 36700 ng/mL; Activity (Rattus norvegicus [4]): Active; Tmax [5]: 1.17 h; half-life [6]: 3.14 h; Activity (Rattus norvegicus [7]): Active; AUC(0-t) [8]: 275 µg·h/mL; Activity (Rattus norvegicus [9]): Active

Source: ChEMBL document CHEMBL4261634, “Design and optimization of 2,3-dihydrobenzo[b][1,4]dioxine propanoic acids as novel GPR40 agonists with improved pharmacokinetic and safety profiles” (Bioorg Med Chem, 2018)
